The IC50 is the midpoint of a concentration-inhibition curve. In general, Papp A→B refers to the apparent permeability from the apical to the basolateral side of a cell layer. By Cmax is commonly meant the highest concentration seen after dosing. Usually Tmax stands for the time at which the peak concentration occurs. Broadly, the AUC(0-t) is the area under the concentration-time curve up to a stated or last time point.

Data set [1] is described as follows: Drug level in Sprague-Dawley rat CSF at 30 mg/kg, po measured 2 hrs post dose by LC-MS/MS analysis. Type of data set: ADME, organism-based, Cerebrospinal fluid. Conditions: read-out: Drug uptake. A digest of the protocol:
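Drug-naive Sprague−Dawley rats (n = 4−5/group) were dosed orally once in 5% Solutol plus 20% Captisol in 25 mM PBS, pH 2, and euthanized 2 h later by CO₂. CSF was drawn from the cisterna magna. Drug was measured in CSF, brain and plasma; data as mean ± SEM.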

In data set [2] the test system is Rattus norvegicus. Briefly: In vivo inhibition of glycine transporter-1 in Sprague-Dawley rat assessed as CSF glycine level at 3 mg/kg, po qd for 5 days measured 2 hrs post last dose by LC-MS/MS analysis relative to control. More on the design: scale not given: the % may be the effect or the level left. Type of data set: functional. A digest of the protocol: (§1)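 Drug-naive Sprague-Dawley rats, n = 5 per group, dosed orally once daily for 5 days with vehicle or 1.6, 4.8 or 16.1 μmol/kg. Vehicle was 5% Solutol / 20% Captisol in 25 mM PBS, pH 2. Killed 2 h or 48 h after the last dose. CSF glycine was expressed as % of vehicle control (vehicle 2 h post last dose), mean ± SEM. Two-way ANOVA with Tukey test.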

A short description of data set [3]: Drug level in Sprague-Dawley rat brain at 1 mg/kg, po qd for 5 days measured 2 hrs post last dose by LC-MS/MS analysis. The data set is classed as ADME, organism-based. Conditions: read-out: Drug uptake. The method in brief: (§2)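 Drug-naive Sprague−Dawley rats (n = 5/group) were dosed orally once daily for 5 days in 5% Solutol plus 20% Captisol in 25 mM PBS, pH 2, and sacrificed 2 h after the last dose. Drug was measured in CSF, brain and plasma; mean ± SEM.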

Data set [4] in a line: Drug level in Sprague-Dawley rat brain at 3 mg/kg, po qd for 5 days measured 2 hrs post last dose by LC-MS/MS analysis. The data set is classed as ADME, organism-based. The following applies: read-out: Drug uptake. A digest of the protocol: as §2
A short description of data set [5]: Drug level in Sprague-Dawley rat brain at 10 mg/kg, po qd for 5 days measured 2 hrs post last dose by LC-MS/MS analysis. The data set is classed as ADME, organism-based. The following applies: read-out: Drug uptake. A digest of the protocol:
as §2

Data set [6] is described as follows: Drug level in Sprague-Dawley rat plasma at 10 mg/kg, po qd for 5 days measured 2 hrs post last dose by LC-MS/MS analysis. Type of data set: ADME, organism-based. A digest of the protocol: as §2
Data set [7] concerns Rattus norvegicus. Briefly: In vivo inhibition of glycine transporter-1 in Sprague-Dawley rat assessed as increase in CSF glycine level at 1 to 10 mg/kg, po qd for 5 days measured 48 hrs post last dose by LC-MS/MS analysis. The data set is classed as functional, organism-based. A digest of the protocol: as §1
Data set [8] in a line: Intrinsic clearance in rat. The data set is classed as ADME.
For data set [9], the target named is Cytochrome P450 3A4 (Homo sapiens, UniProt P08684). Briefly: Inhibition of CYP3A4 (unknown origin). Type of data set: ADME.
Cytochrome P450 3A4, sequence (P08684 whole entry): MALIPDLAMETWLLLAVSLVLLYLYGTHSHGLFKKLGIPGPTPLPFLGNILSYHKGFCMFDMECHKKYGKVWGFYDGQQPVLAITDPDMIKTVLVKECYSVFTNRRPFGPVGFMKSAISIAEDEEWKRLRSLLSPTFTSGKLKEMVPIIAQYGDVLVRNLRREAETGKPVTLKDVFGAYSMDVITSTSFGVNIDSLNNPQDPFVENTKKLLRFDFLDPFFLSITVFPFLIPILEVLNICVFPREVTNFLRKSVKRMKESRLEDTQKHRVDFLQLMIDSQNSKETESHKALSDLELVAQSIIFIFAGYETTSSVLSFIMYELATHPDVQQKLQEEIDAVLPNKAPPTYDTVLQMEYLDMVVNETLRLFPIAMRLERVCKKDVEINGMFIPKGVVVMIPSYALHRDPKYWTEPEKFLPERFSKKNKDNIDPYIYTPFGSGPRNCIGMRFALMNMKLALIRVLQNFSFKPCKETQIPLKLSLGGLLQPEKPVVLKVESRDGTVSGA
Data set [10] concerns the target Cytochrome P450 2C19 (Homo sapiens, UniProt P33261). Briefly: Inhibition of CYP2C19 (unknown origin). The data set is classed as ADME.
Data set [11] can be described thus: Protein binding in rat plasma. The data set is classed as ADME, cell-free. The following applies: read-out: PPB (converted).
Data set [12] is described as follows: Apparent permeability from apical to basolateral side in human Caco2 cells. Type of data set: ADME, cell-based. The following applies: Caco-2. The method in brief:
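Caco-2 monolayer permeability measured in both the A-to-B and B-to-A directions and reported as P_app (×10⁻⁶ cm/s).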
(Caco-2 cells form a polarised layer with tight junctions and transporters.)

Data set [13] can be described thus: Cmax in Sprague-Dawley rat plasma at 10 mg/kg, po administered as single dose by LC-MS/MS analysis. The data set is classed as ADME, organism-based. Further details: dose 10 mg/kg, route oral. A digest of the protocol:
(§3)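 Single-dose PK in drug-naive adult male Sprague−Dawley rats, n = 3 per group: 3.1 μmol/kg IV in 5% DMSO/10% Solutol in saline (5 mL/kg), or 15.7 μmol/kg PO in 5% Solutol/10% Captisol in 25 mM PBS, pH adjusted to 2 with HCl. Plasma parameters reported as mean ± SD.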

The nature of data set [14]: Tmax in Sprague-Dawley rat plasma at 10 mg/kg, po administered as single dose by LC-MS/MS analysis. The data set is classed as ADME, organism-based. The method in brief: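 Groups of three drug-naive adult male Sprague–Dawley rats, single dose: IV 3.1 μmol/kg in 5% DMSO/10% Solutol in saline (5 mL/kg), or PO 15.7 μmol/kg in 5% Solutol/10% Captisol in 25 mM PBS adjusted to pH 2 with HCl. Plasma concentration–time data give the parameters; mean ± SD.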

The nature of data set [15]: Tmax in cynomolgus monkey plasma at 5 mg/kg, po by LC-MS/MS analysis. The data set is classed as ADME, organism-based, Macaca fascicularis. A digest of the protocol:
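Three female cynomolgus monkeys per group, single dose: IV 1.5 μmol/kg in 5% DMSO/10% Solutol in saline, pH 6.5 (2 mL/kg), or PO 7.8 μmol/kg in 5% Solutol in 20% Captisol, 25 mM PBS, pH 2 (5 mL/kg). Parameters come from plasma concentration–time data; mean ± SD.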

The nature of data set [16]: AUClast in Sprague-Dawley rat plasma at 10 mg/kg, po or 2 mg/kg, iv administered as single dose measured up to 24 hrs post dose by LC-MS/MS analysis. Type of data set: ADME, organism-based. The method in brief: as §3
The test system of data set [17] is Cynomolgus monkey. Briefly: In vivo inhibition of glycine transporter-1 in cynomolgus monkey assessed as CSF glycine level at 10 mg/kg, po measured up to 24 hrs post dose by LC-MS/MS analysis relative to control. Type of data set: functional, Macaca fascicularis. Further details: scale not given: the % may be the effect or the level left. The method in brief: (§4)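 Cynomolgus monkeys, n = 3 per group, given oral doses of 0.4, 1.5, 4.7 or 15.7 μmol/kg. Vehicle was 5% Solutol / 20% Captisol in 25 mM PBS, pH 2. CSF (about 0.30 mL) was drawn through subcutaneous ports with a sterile Huber needle predose and at 0.5, 1, 2, 3, 4, 8, 12 and 24 h. Matched blood was taken at each time. Mean ± SD.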

Data set [18] relates to Cynomolgus monkey. Briefly: In vivo inhibition of glycine transporter-1 in po dosed cynomolgus monkey assessed as increase in CSF glycine level measured up to 24 hrs post dose by LC-MS/MS analysis. Type of data set: functional, Macaca fascicularis. A digest of the protocol:
as §4

A short description of data set [19]: Drug level in cynomolgus monkey plasma at 10 mg/kg, po measured at 3 hrs post dose by LC-MS/MS analysis. Type of data set: ADME, organism-based, Macaca fascicularis.
Data set [20] in a line: Drug level in cynomolgus monkey plasma at 10 mg/kg, po measured at 8 hrs post dose by LC-MS/MS analysis. The data set is classed as ADME, organism-based, Macaca fascicularis.
A short description of data set [21]: Drug level in cynomolgus monkey CSF at 10 mg/kg, po measured at 1 hr post dose by LC-MS/MS analysis. The data set is classed as ADME, organism-based, Macaca fascicularis, Cerebrospinal fluid. Conditions: read-out: Drug uptake. The method in brief: (§5)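 Cynomolgus monkeys (n = 3/group) fitted with subcutaneous CSF ports were dosed orally at 0.4−15.7 μmol/kg in 5% Solutol plus 20% Captisol in 25 mM PBS, pH 2. CSF (about 0.30 mL) and blood were sampled predose and at 0.5, 1, 2, 3, 4, 8, 12 and 24 h. Quantitation limit 1.0 ng/mL; mean ± SD.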

The nature of data set [22]: Drug level in cynomolgus monkey CSF at 10 mg/kg, po measured at 8 hrs post dose by LC-MS/MS analysis. Type of data set: ADME, organism-based, Macaca fascicularis, Cerebrospinal fluid. The following applies: read-out: Drug uptake. A digest of the protocol: as §5
A short description of data set [23]: Drug level in cynomolgus monkey CSF at 10 mg/kg, po measured at 24 hrs post dose by LC-MS/MS analysis. The data set is classed as ADME, organism-based, Macaca fascicularis, Cerebrospinal fluid. The following applies: read-out: Drug uptake. A digest of the protocol: as §5
The nature of data set [24]: Toxicity in cynomolgus monkey assessed as gross behavioral abnormality at 0.3 to 10 mg/kg, po measured up to 24 hrs post dose. The data set is classed as organism-based, Macaca fascicularis. Conditions: in vivo. A digest of the protocol: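 Cynomolgus monkeys (n = 3/group) received an oral dose of 0.4, 1.5, 4.7 or 15.7 μmol/kg in 5% Solutol/20% Captisol in 25 mM PBS, pH 2. CSF was drawn via subcutaneous ports and blood sampled predose and at 0.5–24 h.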

Calls of active or inactive are those of the source. The rule behind the calls is not given here. Where only a bound is given, the exact number is not on record here.

Cytochrome P450 2C19, sequence (P33261 whole entry): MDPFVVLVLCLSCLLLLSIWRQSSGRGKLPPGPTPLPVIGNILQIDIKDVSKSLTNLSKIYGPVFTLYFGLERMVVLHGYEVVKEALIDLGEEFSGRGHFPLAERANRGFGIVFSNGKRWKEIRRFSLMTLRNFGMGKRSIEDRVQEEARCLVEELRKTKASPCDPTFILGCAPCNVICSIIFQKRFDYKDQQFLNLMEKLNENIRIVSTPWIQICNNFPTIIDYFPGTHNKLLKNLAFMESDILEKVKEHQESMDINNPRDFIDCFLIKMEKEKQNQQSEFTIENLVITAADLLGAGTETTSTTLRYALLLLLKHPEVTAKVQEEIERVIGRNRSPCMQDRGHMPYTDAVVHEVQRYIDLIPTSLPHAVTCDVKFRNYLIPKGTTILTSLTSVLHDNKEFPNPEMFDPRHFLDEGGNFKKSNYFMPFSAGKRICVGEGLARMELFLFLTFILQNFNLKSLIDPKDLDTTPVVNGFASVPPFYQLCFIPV

For the compound `Cl.Cn1cc(S(=O)(=O)N2CCN(C3(CNC(=O)c4ccc(C(F)(F)F)cc4Cl)CCC(F)(F)CC3)CC2)nn1`, the concentration at 2 h in data set [1] was 8.3 nM; in [3], 21 nM; in data set [4], 44.8 nM; in [5], 69.4 nM; in data set [6] it was 237 nM. The Activity in data set [2] is 266.3%. Further, the inhibition entry in [7] was “inactive”.
In data set [8], `CC(NC(=O)c1ccc(C(F)(F)F)cc1Cl)C1(N2CCN(S(=O)(=O)c3cn(C)nn3)CC2)CCC(F)(F)CC1.Cl` (single isomer, unassigned; (+)) yielded a CL of 6 microL/ml/min. The IC50 in data set [9] and in data set [10] was over 7.2 µM in each case. For the same compound, the fraction unbound in [11] was 0.13. Moreover, in data set [12], the Papp A→B worked out at 23.9 ×10⁻⁶ cm/s. The compound further had a Cmax in data set [13] of 352 ng/mL. Also, the Tmax in data set [14] came out at 2.67 h; in data set [15], 1.67 h. For the same compound, the AUC(0-t) at 24 h in [16] was 1960 ng·h/mL. Also, the Activity in [17] is on record as over 300%; in data set [24] it was “Non-Toxic”. In data set [18], the ED200 lay in the range of 4.7 to 15.7 µmol/kg. Besides, the concentration at 3 h in data set [19] turned out to be 205 ng/mL. Further, the concentration at 8 h in data set [20] came to 156 ng/mL; in data set [22] it was 7.6 ng/mL. In [21], the concentration at 1 h was determined as 5.9 ng/mL. Also, the concentration at 24 h in data set [23] was found to be 1.2 ng/mL.

The record behind these values is ChEMBL document CHEMBL4428077, “Synthesis and Biological Evaluation of N-((1-(4-(Sulfonyl)piperazin-1-yl)cycloalkyl)methyl)benzamide Inhibitors of Glycine Transporter-1” (J Med Chem, 2016).
